Data published in ChEMBL document CHEMBL4052593, “Pharmacokinetic Analysis and in Vivo Antitumor Efficacy of Taccalonolides AF and AJ” (J Nat Prod, 2017).
Active and inactive are the calls of the source. The calls are words filed in the database; no cut-off is given here.

Columns and labels:
Liver [1] = test: Half life in human liver microsomes in absence of NADPH by LC-MS/MS analysis; format: ADME, microsome
Mus musculus [2] = test: Toxicity against athymic nude mouse xenografted with human SCC4 cells assessed as weight loss at 40 ug administered intratumorally on day 0 and day 3 measured up to day 17 post dose; conditions: in vivo, other
How it was run: (§1)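 SCC-4 cells (1 × 10^6) were implanted subcutaneously in the rear flank of 6–7 week old female athymic nude mice. At an average tumor volume of 200 mm3, mice were grouped. Tumors were injected on days 0 and 3 with drug in 100 µL PBS containing 8% ethanol, or vehicle, under isoflurane. Mice were monitored for weight loss and toxicity; tumors were measured with calipers every 2–4 days.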

MDA-MB-435 [3] = test: Ratio of GI50 for human MDA-MB-435 cells in presence of 1% FBS to GI50 for human MDA-MB-435 cells in presence of 0.1% FBS; format: functional
How it was run: (§2)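 MDA-MB-435 human melanoma cells were kept in IMEM with 10% FBS. They were tested across a concentration range in 0.1, 1 or 10% serum using sulforhodamine B, with cell density at drug addition as the cytotoxicity baseline. GI50 in 1% or 10% serum was divided by GI50 in 0.1% serum. Three independent experiments, each concentration in triplicate.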

SCC-4 [4] = test: Antitumor activity against human SCC4 cells xenografted in athymic nude mouse assessed as tumor growth inhibition at 40 to 80 ug administered intratumorally on day 0 and day 3 measured on day 17 post dose; format: functional, cell-based
How it was run: (§3)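 Female athymic nude mice, 6–7 weeks old, received 1 × 10^6 SCC-4 cells subcutaneously in the rear flank. Treatment began when tumors averaged 200 mm3. Under isoflurane, tumors were injected directly on days 0 and 3 with drug in 100 µL PBS with final 8% ethanol, or with vehicle only; the total dose was split between the two days. Calipers were read every 2–4 days and volume taken as width × length × height. Body weight and toxicity were monitored. Groups were compared over 17 days by two-way ANOVA with Tukey post-hoc; time for tumors to reach 1,500 mm3 was also tracked.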

Mus musculus [5] = test: Elimination half life in athymic nude mouse at 300 ug, iv after 2 hrs by LC-MS analysis; format: ADME, organism-based; conditions: in vivo
How it was run: (§4)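 Female athymic nude mice, 6–7 weeks old, got a 300 µg IV tail-vein bolus. Plasma was taken from 3–5 mice per time point (pre-dose, end of infusion, 0.25, 0.5, 1, 2 h), ethyl acetate-extracted and quantified by LC-MS against weighted (1/X2) calibration curves. Noncompartmental analysis: Cmax by inspection, t1/2 from the last two log points, AUC by linear trapezoid extrapolated to infinity, CL = dose/AUC.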

MDA-MB-435 [6] = test: Antiproliferative activity against human MDA-MB-435 cells assessed as cell growth inhibition in presence of 0.1% FBS by sulforhodamine B assay; format: functional
How it was run: (§5)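 MDA-MB-435 cells, normally kept in IMEM with 10% FBS and gentamicin, were exposed to concentration-response series in medium holding 0.1%, 1% or 10% serum. Growth was measured by sulforhodamine B staining. Cell density at the time of drug addition marked the line between antiproliferative and cytotoxic effect. GI50 was taken from the curves. Three independent experiments were run, each concentration in triplicate, reported as mean ± SEM.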

Liver [7] = test: Half life in human liver microsomes in presence of NADPH by LC-MS/MS analysis; format: ADME, microsome
Liver [8] = test: Intrinsic clearance in human liver microsomes in absence of NADPH by LC-MS/MS analysis; format: ADME, microsome
SCC-4 [9] = test: Antitumor activity against human SCC4 cells xenografted in athymic nude mouse assessed as tumor growth inhibition administered intratumorally on day 0 and day 3 measured up to day 17 post dose; format: functional, cell-based; how it was run: as §3
SCC-4 [10] = test: Antitumor activity against human SCC4 cells xenografted in athymic nude mouse assessed as tumor growth inhibition at 40 to 80 ug administered intratumorally on day 0 and day 3 measured on day 14 post dose; format: functional, cell-based; how it was run: as §3
Mus musculus [11] = test: Cmax in athymic nude mouse at 300 ug, iv after 2 hrs by LC-MS analysis; format: ADME, organism-based; set-up: dose 300 ug, route intravenous; conditions: in vivo; how it was run: as §4
Mus musculus [12] = test: Clearance in athymic nude mouse at 300 ug, iv after 2 hrs by LC-MS analysis; format: ADME, organism-based; conditions: in vivo; how it was run: as §4
SCC-4 [13] = test: Antitumor activity against human SCC4 cells xenografted in athymic nude mouse assessed as tumor burden at 80 ug administered intratumorally on day 0 and day 3 measured on day 10 post dose; format: functional; how it was run: as §3
HeLa = test: Antiproliferative activity against human HeLa cells after 48 hrs by SRB assay; format: functional, cell-based
Liver [14] = test: Intrinsic clearance in human liver microsomes in presence of NADPH by LC-MS/MS analysis; format: ADME, microsome
SCC-4 [15] = test: Antitumor activity against human SCC4 cells xenografted in athymic nude mouse assessed as tumor growth inhibition at 20 ug administered intratumorally on day 0 and day 3 measured every 2 to 4 days up to 2 weeks; format: functional, cell-based; how it was run: as §3
Plasma = test: Drug uptake in athymic nude mouse plasma at 300 ug, iv after 2 hrs by LC-MS analysis; format: ADME, organism-based; conditions: in vivo; how it was run: as §4
MDA-MB-435 [16] = test: Ratio of GI50 for human MDA-MB-435 cells in presence of 10% FBS to GI50 for human MDA-MB-435 cells in presence of 0.1% FBS; format: functional; how it was run: as §2
MDA-MB-435 [17] = test: Antiproliferative activity against human MDA-MB-435 cells assessed as cell growth inhibition in presence of 10% FBS by sulforhodamine B assay; format: functional; how it was run: as §5
Mus musculus [18] = test: AUC in athymic nude mouse at 300 ug, iv after 2 hrs by LC-MS analysis; format: ADME, organism-based; set-up: dose 300 ug, time < 2 hr, route intravenous; conditions: in vivo; how it was run: as §4
MDA-MB-435 [19] = test: Antiproliferative activity against human MDA-MB-435 cells assessed as cell growth inhibition in presence of 1% FBS by sulforhodamine B assay; format: functional; how it was run: as §5
SCC-4 [20] = test: Antitumor activity against human SCC4 cells xenografted in athymic nude mouse assessed as reduction in tumor burden at 80 ug administered intratumorally on day 0 and day 3 measured on day 51 post dose; format: functional, cell-based; how it was run: as §3
Mus musculus [21] = test: Toxicity in athymic nude mouse xenografted with human SCC4 cells assessed as weight loss at 40 ug administered intratumorally on day 0 and day 3 measured up to 2 weeks; conditions: in vivo, other, 336 h; how it was run: as §1
SCC-4 [22] = test: Antitumor activity against human SCC4 cells xenografted in athymic nude mouse assessed as tumor growth inhibition at 40 ug administered intratumorally on day 0 and day 3 measured up to 2 weeks; format: functional, cell-based; how it was run: as §3
MDA-MB-435 [23] = test: Antiproliferative activity against human MDA-MB-435 cells assessed as cell growth inhibition at 1 nM in presence of 0.1% FBS by sulforhodamine B assay relative to control; conditions: MDA-MB-435, read-out: GI
MDA-MB-435 [24] = test: Antiproliferative activity against human MDA-MB-435 cells assessed as cell growth inhibition at 1 nM in presence of 1% FBS by sulforhodamine B assay relative to control; conditions: MDA-MB-435, read-out: GI
MDA-MB-435 [25] = test: Antiproliferative activity against human MDA-MB-435 cells assessed as cell growth inhibition at 1 nM in presence of 10% FBS by sulforhodamine B assay relative to control; conditions: MDA-MB-435, read-out: GI

| SMILES | t1/2 (Liver [1]) [h] | RatioGI50 (MDA-MB-435 [3]) | beta t1/2 (Mus musculus [5]) [h] | GI50 (MDA-MB-435 [6]) [nM] | t1/2 (Liver [7]) [h] | Cmax (Mus musculus [11]) [ng/mL] | CL (Mus musculus [12]) [mL/h] | Activity (SCC-4 [13]) [mm3] | IC50 (HeLa) [nM] | CLH (Liver [14]) [µL/min/mg] | RatioGI50 (MDA-MB-435 [16]) | GI50 (MDA-MB-435 [17]) [nM] | AUC (Mus musculus [18]) [ng·h/mL] | GI50 (MDA-MB-435 [19]) [nM] | also measured |
| --- | --- | --- | --- | --- | --- | --- | --- | --- | --- | --- | --- | --- | --- | --- | --- |
| CC(=O)O[C@H]1[C@H]2[C@H]([C@@H]3[C@@H](O)[C@@H]4[C@H]([C@H](C)[C@H]5O[C@]56OC(=O)[C@@](C)(O)[C@]46C)[C@@]3(C)[C@H]1OC(C)=O)[C@@H](O)C(=O)[C@H]1C[C@@H]3O[C@@H]3[C@H](OC(C)=O)[C@]21C | > 4 | 1.2 | 0.135 | 6 | 0.783 | 19000 | 85 | <1500 | 4 | 15 | 1.5 | 9 | 3500 | 7 | Activity (Mus musculus [2]): Non-Toxic; TGI (SCC-4 [4]): Active; CLH (Liver [8]): 300 µL/min/mg; TGI (SCC-4 [9]): Dose-dependent effect; TGI (SCC-4 [10]): Active; TGI (SCC-4 [15]): inactive; Drug uptake (Plasma): Not Active |
| CC(=O)O[C@@H]1[C@H]2[C@H]3[C@H]([C@H](OC(C)=O)[C@H](OC(C)=O)[C@]2(C)[C@H]2[C@H](C)[C@H]4O[C@]45OC(=O)[C@@](C)(O)[C@]5(C)[C@H]12)[C@]1(C)[C@H](C[C@@H]2O[C@@H]2[C@@H]1OC(C)=O)C(=O)[C@@H]3O | > 4 | 1.2 | 0.733 | 25 | 1.38 | 8600 | 240 | <1500 | 24 | 8.3 | 1.9 | 47 | 1300 | 30 | Activity (SCC-4 [20]): Active; Activity (Mus musculus [21]): Non-Toxic; TGI (SCC-4 [22]): Active |
| CC(=O)CC(c1ccccc1)c1c(O)c2ccccc2oc1=O (stereo not given) [WARFARIN] |  |  |  |  |  |  |  |  |  | 0 |  |  |  |  |  |
| CC(=O)O[C@H]1C(=O)[C@@]2(C)[C@H]([C@H](OC(=O)c3ccccc3)[C@]3(O)C[C@H](OC(=O)[C@H](O)[C@@H](NC(=O)c4ccccc4)c4ccccc4)C(C)=C1C3(C)C)[C@]1(OC(C)=O)CO[C@@H]1C[C@@H]2O [PACLITAXEL] |  |  |  | 1 |  |  |  |  |  |  |  | 3.4 |  | 1.9 | inhibition of growth at 0.001 µM (MDA-MB-435 [23]): 54%; inhibition of growth at 0.001 µM (MDA-MB-435 [24]): 27%; inhibition of growth at 0.001 µM (MDA-MB-435 [25]): 9% |
